Measured values from ChEMBL document CHEMBL3046507, “Synthesis and herbicidal activities of novel 3-N-substituted amino-6-methyl-4-(3-trifluoromethylphenyl)pyridazine derivatives” (2008).

Experiments:
[1] = system: Brassica rapa subsp. oleifera; experiment: Herbicidal activity against Brassica rapa subsp. oleifera assessed as inhibition of fresh plant weight at 750 g/ha using preemergence protocol measured after 24 days under green house conditions; details: pre-emergence
Amaranthus retroflexus [2] = experiment: Herbicidal activity against Amaranthus retroflexus assessed as inhibition of fresh plant weight at 750 g/ha using postemergence protocol measured after 24 days under green house conditions; details: post-emergence
Spirodela polyrhiza [3] = experiment: Inhibition of chlorophyll in Spirodela polyrhiza fronds at 10 ug/mL using light intensity of 45 uE/m2/s measured after 7 days; format: functional; details: 168 h
Method in brief: (§1)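 Giant duckweed assay. Compound in DMF dropped onto filter paper, solvent evaporated 15 min, paper placed in flask with 15 mL fresh medium and shaken >10 min. 10 fronds inoculated per flask and grown 7 days at 23-26 °C, 16 h light/8 h dark, ca. 45 µE m^-2 s^-1. DMF plus medium served as control. Chl extracted in 96% ethanol overnight at 4 °C; OD read at 665 and 649 nm; content expressed as percent of control.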

Amaranthus retroflexus [4] = experiment: Herbicidal activity against Amaranthus retroflexus assessed as inhibition of fresh plant weight at 750 g/ha using preemergence protocol measured after 24 days under green house conditions; details: pre-emergence
Spirodela polyrhiza [5] = experiment: Inhibition of chlorophyll in Spirodela polyrhiza fronds at 1 ug/mL using light intensity of 45 uE/m2/s measured after 7 days; format: functional; details: 168 h
Method in brief: as §1

Echinochloa crus-galli [6] = experiment: Herbicidal activity against Echinochloa crus-galli (barnyard grass) assessed as inhibition of fresh plant weight at 750 g/ha using preemergence protocol measured after 24 days under green house conditions; details: pre-emergence
[7] = system: Brassica rapa subsp. oleifera; experiment: Herbicidal activity against Brassica rapa subsp. oleifera assessed as inhibition of fresh plant weight at 750 g/ha using postemergence protocol measured after 24 days under green house conditions; details: post-emergence
Digitaria [8] = experiment: Herbicidal activity against Digitaria adscendens assessed as inhibition of fresh plant weight at 750 g/ha using preemergence protocol measured after 24 days under green house conditions; details: in Digitaria adscendens, pre-emergence
Echinochloa crus-galli [9] = experiment: Herbicidal activity against Echinochloa crus-galli (barnyard grass) assessed as inhibition of fresh plant weight at 750 g/ha using postemergence protocol measured after 24 days under green house conditions; details: post-emergence
Digitaria [10] = experiment: Herbicidal activity against Digitaria adscendens assessed as inhibition of fresh plant weight at 750 g/ha using postemergence protocol measured after 24 days under green house conditions; details: in Digitaria adscendens, post-emergence

SMILES | inhibition at 750 g/ha [1] [%] | inhibition at 750 g/ha (Amaranthus retroflexus [2]) [%] | inhibition at 10 µg/mL (Spirodela polyrhiza [3]) [%] | inhibition at 750 g/ha (Amaranthus retroflexus [4]) [%] | inhibition at 1 µg/mL (Spirodela polyrhiza [5]) [%] | inhibition at 750 g/ha (Echinochloa crus-galli [6]) [%] | inhibition at 750 g/ha [7] [%] | inhibition at 750 g/ha (Digitaria [8]) [%] | inhibition at 750 g/ha (Echinochloa crus-galli [9]) [%] | inhibition at 750 g/ha (Digitaria [10]) [%]
Cc1cc(-c2cccc(C(F)(F)F)c2)c(NCc2ccc(Cl)cc2)nn1 | 7 | 44 | 85 | 3 | 25 | 9 | 27 | 0 | 15 | 18
Cc1cc(-c2cccc(C(F)(F)F)c2)c(NCc2ccccc2Cl)nn1 | 0 | 33 | 90 | 36 | 73 | 3 | 34 | 1 | 26 | 29
Cc1cc(-c2cccc(C(F)(F)F)c2)c(NC(C)c2ccccc2)nn1 (stereo not given) | 12 | 7 | 63 | 10 | 31 | 10 | 0 | 12 | 43 | 54
Cc1cc(-c2cccc(C(F)(F)F)c2)c(NC(C)c2ccc(F)cc2)nn1 (stereo not given) | 13 | 1 | 79 | 1 | 47 | 14 | 0 | 28 | 0 | 57
Cc1cc(-c2cccc(C(F)(F)F)c2)c(NC(C)c2ccc(Cl)cc2)nn1 (stereo not given) | 2 | 17 | 23 | 16 | 15 | 13 | 8 | 11 | 27 | 67
Cc1cc(-c2cccc(C(F)(F)F)c2)c(NCCc2ccccc2)nn1 | 0 | 30 | 100 | 16 | 100 | 4 | 45 | 27 | 13 | 11
Cc1cc(-c2cccc(C(F)(F)F)c2)c(Nc2ccccc2C)nn1 | 7 | 38 | 83 | 0 | 65 | 0 | 86 | 11 | 10 | 1
Cc1ccc(Nc2nnc(C)cc2-c2cccc(C(F)(F)F)c2)c(C)c1 | 10 | 0 | 72 | 0 | 69 | 0 | 22 | 7 | 25 | 11
COc1ccccc1Nc1nnc(C)cc1-c1cccc(C(F)(F)F)c1 | 9 | 30 | 82 | 4 | 62 | 0 | 6 | 0 | 11 | 0
COc1ccc(Nc2nnc(C)cc2-c2cccc(C(F)(F)F)c2)cc1 | 13 | 27 | 100 | 55 | 100 | 5 | 44 | 2 | 28 | 89
Cc1cc(-c2cccc(C(F)(F)F)c2)c(Nc2ccccc2Cl)nn1 | 9 | 41 | 100 | 10 | 82 | 2 | 93 | 0 | 24 | 19
Cc1cc(-c2cccc(C(F)(F)F)c2)c(Nc2cccc(Cl)c2)nn1 | 3 | 38 | 100 | 12 | 100 | 0 | 63 | 0 | 7 | 5
Cc1cc(-c2cccc(C(F)(F)F)c2)c(Nc2cccc(Br)c2)nn1 | 14 | 30 | 100 | 0 | 100 | 0 | 17 | 0 | 0 | 0
Cc1cc(-c2cccc(C(F)(F)F)c2)c(Nc2ccc(Br)cc2)nn1 | 26 | 45 | 63 | 54 | 59 | 15 | 36 | 14 | 13 | 26
Cc1cc(-c2cccc(C(F)(F)F)c2)c(Nc2ccc(OC(F)(F)F)cc2)nn1 | 0 | 26 | 83 | 35 | 65 | 0 | 50 | 5 | 21 | 35
Cc1cc(-c2cccc(C(F)(F)F)c2)c(NCc2ccccc2)nn1 | 0 | 27 | 86 | 4 | 83 | 0 | 30 | 7 | 8 | 23
Cc1ccc(CNc2nnc(C)cc2-c2cccc(C(F)(F)F)c2)cc1 | 16 | 2 | 74 | 31 | 34 | 78 | 20 | 64 | 0 | 54
COc1ccc(CNc2nnc(C)cc2-c2cccc(C(F)(F)F)c2)cc1 | 0 | 18 | 84 | 2 | 51 | 22 | 14 | 0 | 0 | 8
Cc1cc(-c2cccc(C(F)(F)F)c2)c(NCc2ccccc2F)nn1 | 24 | 44 | 81 | 8 | 77 | 0 | 49 | 0 | 10 | 24
